For series [1], the system named is MCF7. As to the kind of experiment: Cytotoxicity against human MCF7 cells after 24 hrs by MTT assay. The series is classed as functional. As to conditions: MCF7, 24 h. In short, it runs like this: (§1)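 Cells kept at 37 °C in humidified 5% CO2 and seeded at 5 × 10³ cells/well the day before. They were PBS-washed, given fresh medium, then exposed to test compounds (0.1–100 µM) for 24 h. MTT (5 mg/mL in PBS) was then added for 4 h at 37 °C. Formazan was dissolved in DMSO and OD read at 570 nm. Each concentration was run in three experiments, three replicates each.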

The test system of series [2] is COLO 205. As to the kind of experiment: Cytotoxicity against human COLO205 cells after 24 hrs by MTT assay. In kind it is functional. As to conditions: COLO 205, 24 h. In a few lines: as §1
The target of series [3] is 5-lipoxygenase (Solanum tuberosum). Description: Inhibition of 5-lipoxygenase.
Series [4] deals with HaCaT. As to the kind of experiment: Cytotoxicity against human HaCaT cells at up to 100 uM after 24 hrs by MTT assay. In kind it is cell-based. In short, it runs like this: as §1

Each structure is given as a SMILES string. Some results are limits rather than exact numbers.

With `COc1cccc(/C=C/C(=O)c2ccc(OCC=C(C)C)cc2O)c1OC`, the GI50 in series [1] and in series [2] was more than 100 µM in each case. Further, in series [3], the half-maximal inhibitory concentration (IC50) was more than 100 µM.

As to `COc1ccc(/C=C/C(=O)c2ccc(OCC=C(C)C)cc2O)c(OC)c1OC`, the GI50 in series [1] and in series [2] was more than 100 µM throughout. In addition, the IC50 in series [3] was more than 100 µM.

As for `COc1ccc(/C=C/C(=O)c2ccc(OCC=C(C)C)cc2O)cc1OC`, the GI50 in series [1] and in series [2] was more than 100 µM throughout. Also, in series [3], the IC50 was more than 100 µM.

Turning to `COc1cc(/C=C/C(=O)c2ccc(OCC=C(C)C)cc2O)cc(OC)c1OC`, the values for the GI50 in series [1] and in series [2] were 81 µM and 96 µM, respectively. For the same compound, in series [3], the IC50 was more than 100 µM.

With `COc1ccc(/C=C/C(=O)c2ccc(OCC=C(C)C)cc2OCC=C(C)C)cc1`, the GI50 in series [1] turned out to be 67.5 µM; in series [2], 97 µM.

Consider `COc1cccc(/C=C/C(=O)c2ccc(OCC=C(C)C)cc2OCC=C(C)C)c1OC`, for which the concentration for 50% growth inhibition (GI50) in series [1] is 73 µM; in series [2] it was 99 µM.

Regarding `COc1ccc(/C=C/C(=O)c2ccc(OCC=C(C)C)cc2OCC=C(C)C)c(OC)c1OC`, the GI50 in series [1] is 92 µM; in series [2], more than 100 µM. Moreover, the midpoint of inhibition in series [3], the IC50, lay at 49 µM.

In the case of `COc1ccc(/C=C/C(=O)c2ccc(OCC=C(C)C)cc2OCC=C(C)C)cc1OC`, the GI50 was 66.5 µM in series [1] and 90 µM in series [2]. In series [3], this compound came in with an IC50 of 9 µM.

Take `COc1cc(/C=C/C(=O)c2ccc(OCC=C(C)C)cc2OCC=C(C)C)cc(OC)c1OC`: the GI50 in series [1] turned out to be 9 µM; in series [2], 78 µM. Also, the Activity result in series [4] was “Non-toxic”. This compound also showed an IC50 in series [3] of 4 µM.

Turning to `COc1ccc(/C=C/C(=O)c2ccc(OCC=C(C)C)cc2O)cc1`, the results for the GI50 in series [1] and in series [2] were 97.5 µM and more than 100 µM, respectively. In series [3], this compound registered an IC50 of more than 100 µM.

Values taken from ChEMBL document CHEMBL1212887, “Design, synthesis, and biological evaluation of prenylated chalcones as 5-LOX inhibitors” (Bioorg Med Chem, 2010).
